In the library only some 3.7% were active in any assay of this set; here they are far more common.
INS promoter inh = TRM-6 insulin promoter activity inhibition | TRM-6 cells (human fetal islet line), insulin promoter-eGFP reporter, imaging; reporter expression induced with tamoxifen | inhibition, % at 2 µM | actives 0.9% (n = 130,000) | AID 1273;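 active = inhibition above the mean plus 3 SD, with well images judged a real hit on visual review, cut at about 60% in these data, passing the limit was not always enough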
BB579 growth dn = reduces growth of yeast BB579 in restrictive medium; S. cerevisiae BB579 growth, OD615, 48 h; inhibition, % at 10 µM; actives 0.51% (n = 140,000);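 active = inhibition above a set limit, 3 SD over the mean compound inhibition, cut at about 44% in these data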
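Test system: Saccharomyces cerevisiae DeaD strain BB579, replicative lifespan model yeast | Buffer or medium: Restrictive CSMM-D medium | Doses: One dose, 10 µM compound with 0.25% DMSO | Incubation: 48 h exposure, 30 °C | Detection: Culture absorbance at 615 nm | Control set: Amphotericin B at 10 µg/mL as positive control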
HMGR II inh = E. faecalis class II HMG-CoA reductase inhibition; purified E. faecalis HMGR, NADPH absorbance 340 nm kinetic; actives 0.41% (n = 190,000); inhibition, % at 10 µM;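 active = inhibition above a set limit, the median over all tested compounds plus 3 SD, cut at about 9.5% in these data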;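 also: enzyme runs in reverse so mevalonate oxidation gives rising NADPH absorbance; 0% = complete reaction with DMSO and 100% = background rate lacking mevalonate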
Yeast life ext = yeast lifespan extension; S. cerevisiae growth with nicotinamide, OD615; deaD strain in restrictive glucose medium; inhibition of the nicotinamide effect, % at 10 µM; actives 0.68% (n = 130,000); AID 775;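 active = inhibition above a set limit, placed 3 SD over the median of all compounds, cut at about 26% in these data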;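 also: 0% = nicotinamide-treated wells and 100% = cells grown without nicotinamide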
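System: DeaD-strain S. cerevisiae / Buffer or medium: CSMM-D, restrictive glucose (dextrose) synthetic minimal medium / Probe or stimulus: nicotinamide, 1.5 mM, co-present with compound / Compound: one concentration, 10 µM, DMSO 0.25% / Incubation: 48 h compound exposure at 30 °C, humidified / Technique: optical density (absorbance) at 615 nm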
RAM network inh = inhibitors of the yeast RAM network; S. cerevisiae dse1pr::URA3 reporter, 5-FOA growth OD615, 2 d; analog-sensitive cbk1-as2 kinase mutant strain; inhibition, % at 50 µM; actives 1.8% (n = 190,000);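 active = inhibition above a set limit, 3 SD over mean compound inhibition, cut at about 8.4% in these data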;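 also: 0% = DMSO-only wells with no growth and 100% = 10 µM 1-NA-PP1 full growth; inhibition rescues growth on 5-FOA so higher OD means more RAM inhibition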
Active calls of the source: *; / = no result given; ! = not active in a repeat.

SMILES	INS promoter inh	BB579 growth dn	HMGR II inh	Yeast life ext	RAM network inh
CCn1c(=O)cc(OCC(=O)NCCc2cccc(C)c2)c2ccccc21	-129	/	-6	/	4
Cn1nccc1CNC(=O)c1c(Cl)cnn1C	73*	-8	-2	2	1
COCCCNC(=S)N1CCCN(c2nc3cc(C)c(C)cc3cc2C#N)CC1	/	/	1	/	4
COC(=O)CSc1nc(-c2ccccc2)c2c(c1C#N)CCCC2	22	-52	-2	0	8.6*
COc1cccc(CC(=O)Nc2ccc3nc(C)sc3c2)c1	-40	79*	-3	-3	-1
Cc1nc2cc(NS(=O)(=O)c3ccc(Br)cc3)ccc2n1C	/	/	-1	/	2
CS(=O)(=O)c1nc(-c2ccco2)cc(C(F)(F)F)n1	-3	-49	-3	89*	1
CCN(CC)S(=O)(=O)c1ccc2c(c1)C(=NO)c1cc(S(=O)(=O)N(CC)CC)ccc1-2	-73	-46	5	/	10*
O=C(NC(=S)N1CCCCCC1)c1ccc(Cl)cc1Cl	/	/	-3	/	1
Cc1cc(C)n2c(SCC(=O)N(C)C3CCCCC3)nnc2n1	15	/	0	/	1
O=C(CSc1nnc(Cc2cc(=O)[nH]c(=O)[nH]2)n1-c1ccc(Cl)cc1)N1CCc2ccccc21	29	/	2	/	6
Cn1c(=O)c2[nH]c(-c3ccccc3)c(O)c2n(C)c1=O	-10	-20	-4	-2	3
CCC(C)NS(=O)(=O)c1ccc(NC(=O)C(Sc2ccccc2)c2ccccc2)cc1 (stereo not given)	38	-9	-4	4	1
CC1(C(=O)NCCN2CCOCC2)C=CC2(CCCCC2)N1C(=O)c1ccccc1 (stereo not given)	-10	-47	9.7*	-4	1
NC(=O)NCc1cccs1	33	/	-1	/	2
Cc1cccc(COCC(Cc2ccccc2)N2CCN(C(=O)c3cc(Cl)cc(Cl)c3)CCC2=O)c1 (stereo not given)	-30	-46	-7	12	11*
Cc1ccsc1/C=C1/NC(=O)N(Cc2ccc(F)cc2)C1=O	/	/	15*	/	2
Cc1cc2ccccc2nc1SCC(=O)N1c2ccccc2CC1C (stereo not given)	100*	-17	-5	-14	3
COc1ccc(C2=NC(=O)/C(=C\c3cc(OC)c(OC)c(OC)c3)O2)cc1	-20	-37	2	4	3
O=C(N/N=C/c1cccc(F)c1)c1c(O)c2ccccc2[nH]c1=O	/	-34	1	52*	1
CCCC(=O)Nc1cc(S(=O)(=O)N(CC)CC)ccc1Cl	12	-4	-4	0	2
c1ccc2nc(-c3nc4ccccc4o3)ccc2c1	/	8	0	-20	1
Cc1ccccc1Nc1nc(NCc2ccco2)c2ccccc2n1	/	/	-7	/	1
Cc1ccc(/C=C2\Oc3cc(OC(=O)N4CCOCC4)ccc3C2=O)cc1	2	-29	-9	-4	7
CCSc1nc(N)nc(-c2cccs2)c1C#N	/	84*	-5	-18	-2
SMILES	INS promoter inh	BB579 growth dn	HMGR II inh	Yeast life ext	RAM network inh
CCN(CC)S(=O)(=O)c1ccc(NS(=O)(=O)c2cccc(C)c2)cc1	/	-42	-1	-3	3
Cc1cccc2[nH]c(SCC(=O)N3CCOCC3)nc12	/	/	11*	/	2
Cc1nc2c(o1)CCc1ccccc1C2N1CCN(C)CC1 (stereo not given)	-22	-30	9.5*!	9	1
COc1ccccc1NC(=O)Cc1noc(CSc2cccc[n+]2[O-])n1	-2	95*	-1	-15	2
O=C(CN1C(=O)NC2(CCCCC2)C1=O)NCc1ccc2c(c1)OCO2	/	/	-1	/	1
COc1ccc(CCN2C(=O)CC(N3CCN(S(=O)(=O)c4ccccc4)CC3)C2=O)cc1OC (stereo not given)	/	/	-2	/	1
COc1ccc(/C=N/NC(=O)c2ccc3ccccc3c2)cc1OS(=O)(=O)c1ccc(NC(C)=O)cc1	/	-43	-1	-10	4
Cc1cc(OCC(=O)OCC(=O)Nc2cc(C(F)(F)F)ccc2N2CCOCC2)ccc1Cl	-47	-37	0	-4	9.1*
COc1ccc(C)cc1NC(=O)COC(=O)C1CCN(C(=O)c2ccc(Cl)cc2)CC1	6	/	19*	/	0
COc1ccc(C(=O)Nc2ccc(C(=O)OCC(=O)c3ccccc3)cc2)cc1	/	-13	-1	-18	1
O=C(COc1ccccc1C(=O)O)Nc1ccc(SC(F)F)cc1	/	/	-4	/	1
CCc1[nH]nc2c1C(c1ccc(Br)s1)C(C#N)=C(N)O2 (stereo not given)	-34	-26	-4	58*	0
S=C(N/N=C1\C2CN3CCN(C2)CC1(c1ccccc1)C3)Nc1ccccc1	-50	-32	3	-2	-1
O=C(N/N=C1\CCc2ccccc21)c1ccc(O)cc1	/	/	12*	/	1
C=CCn1c(SCc2cc(=O)n3ccsc3n2)nc2cc(Cl)ccc2c1=O	-50	/	-2	/	3
N#CCC(CNc1ncc(C(F)(F)F)cc1Cl)OC(=O)c1ccc(Cl)cc1Cl (stereo not given)	-19	-41	-2	-22	9.6*
CC1(C)CC(=O)c2cc(C(=O)N3CCN(CCO)CC3)c(=O)n(-c3ccc(Cl)cc3)c2C1	3	0	11*	-15	0
Cc1ccc2nc3sc(C(=O)Nc4c(C)[nH]c(=O)[nH]c4=O)c(N)c3cc2c1	/	-18	-6	6	8
N#CCCN(C(=O)COc1ccc(Cl)cc1Cl)c1ccccc1	-13	-9	0	7	1
O=C(N/N=C1\CCCc2c1[nH]c1ccc([N+](=O)[O-])cc21)c1ccncc1	/	-17	-1	5	8.4*
CC(C)CC(=O)/C(=C\c1ccc(Cl)cc1Cl)n1cncn1	57	61*	-3	-3	-1
CCOC(=O)c1c(-c2cccs2)csc1NC(=O)CCCC(=O)O	46	-5	-5	-9	-1
COc1ccc(CN(CCC(c2ccc(F)cc2)C2CCOC(C)(C)C2)C(=O)c2ccco2)cc1 (stereo not given)	21	-46	-9	16	9.8*
CCCCC[C@H](O)/C=C/[C@H]1C=CC(=O)[C@@H]1C/C=C\CCCC(=O)O	-5	-25	-4	-2	5
CCCCCc1c(C)nc(N2CCc3ccccc32)[nH]c1=O	22	-46	-3	4	9.9*
SMILES	INS promoter inh	BB579 growth dn	HMGR II inh	Yeast life ext	RAM network inh
Cc1cc(C)c2c(N=NN3CCOCC3)[nH]nc2n1	/	66*	-2	-4	-1
CC1(C)Cn2c(nnc2-c2cccc(O)c2)S1	91*	-7	-3	-11	0
CC(=O)c1c(OC(=O)c2ccccc2)c2ccccc2n1C	/	-31	1	-5	8.4*
Cc1ccc(S(=O)(=O)n2c3ccc(Cl)cc3c3nc(C)sc32)cc1	80*	-20	-6	-8	5
S=C(NCc1ccc(Cl)cc1Cl)NC1CCCCC1	-50	71*	-4	4	8
N#C/C(=C\c1cccc(NC(=O)c2ccccc2Cl)c1)C(=O)NCCc1ccccc1	/	-38	0	2	3

Screens deposited in PubChem BioAssay by several laboratories.
